Source: PubChem BioAssay (several laboratories)
Only a selection was taken, and hits are over-represented in it overall.
Dynein transport: dynein cargo transport inhibition; 3617.4 mouse cells, GR-EGFP nuclear translocation imaging; test concentration mostly 20 µM; stimulated with dexamethasone, 1 µM; hits give low values; z-score, hits read low; 220,000 tested, 0.47% active; AID 1381;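 active = plate z-score of nuclear minus cytoplasmic receptor signal below a set negative limit, without overly bright fluorescence or cell loss, cut at about -3.5 in these data, passing the limit was not always enough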;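 also: z-score of nuclear minus cytoplasmic ring GR-EGFP intensity difference per well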
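Buffer or medium: tet-free, stripped-serum medium; Also added: dexamethasone, 1.0 µM final; Technique: high-content fluorescence imaging after fixation; Times: 48 h induction, 1 h compound, 30 min dex at 37 °C; Read-out: per-cell GR-EGFP intensity, nucleus versus surrounding cytoplasmic ring, well-averaged.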
CHOP inh: blocks CHOP induction under ER stress; CHO-K1 CHOP-promoter luciferase, tunicamycin-induced, 15-18 h; inhibition, % at 10 µM; 220,000 tested, 3.8% active;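 active = compounds that reduced the stress-induced luciferase reporter signal by more than about 70% of percent inhibition, limit read from the data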
Lmaj promast: reduces viability of Leishmania major promastigotes; resazurin fluorescence viability; inhibition, % at 10 µM; AID 1063; 200,000 tested, 9% active; in the data active = inhibition above about 50%;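 also: promastigotes grown with compound for 44 hours at 28 °C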
T cruzi repl: T. cruzi replication inhibition; 300,000 tested, 1.4% active; T. cruzi beta-gal in NIH3T3, luminescence, 90 h; AID 1885; inhibition, % (no concentration beside the values);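 active = mean inhibition across valid replicates above about 55%, limit read from the data; inconclusive = mean below that limit but half or more replicates reach it; inactive = mean below it, under half of replicates reach it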;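 also: signal also drops with host cell toxicity which is not excluded here; higher percent means less beta-gal luminescence so fewer parasites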
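Assay system: NIH/3T3 fibroblasts plus reporter T. cruzi. Amount: NIH/3T3 cells, 5,000 per well. Buffer or medium: DMEM, 2% fetal bovine serum. Doses: compound pinned at 50 nL/well, DMSO. Schedule: ≥90 h infection period, 3 h prior cell attachment. Signal: luminescent β-galactosidase signal after 60 min lysis. Read-out: parasite load inhibition, %.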
UPR XBP1 act: activators of adaptive arm of unfolded protein response (XBP1). CHO-XBP1 luciferase reporter, IRE1-XBP1 UPR activation, luminescence; percent of tunicamycin response, DMSO as zero. activation, % at 20 µM. 330,000 tested, 0.33% active. AID 463104;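 active = versus positive control, 20 µM dose yields 30% or more activation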
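Material – CHO cell line with stable XBP1 luciferase reporter · Buffer or medium – F12 plus 10% FBS · Compound – single point, 20 µM final compound, 1% DMSO · Schedule – 16-18 h cell attachment at 37 °C, then 6 h compound exposure · Signal – Steady-Glo luminescence read · Benchmarks – high control tunicamycin 10 µg/mL final, low control DMSO vehicle only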
CHOP UPR activ: activators of apoptotic arm of unfolded protein response (CHOP) | CHO-CHOP luciferase reporter, UPR activation, luminescence; percent of tunicamycin response over DMSO baseline | activation, % at 10 µM | 330,000 tested, 0.34% active | AID 449763;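 active = at 10 µM dose, activation of 40% or more, normalized to positive control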
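System: CHO CHOP reporter cells. Amount: 500 cells per well. Buffer or medium: F12 medium, 10% FBS. Compound dosing: one dose, 10 µM in 0.5% DMSO. Incubation: 6 h compound exposure at 37 °C after overnight seeding. Technique: Steady-Glo luciferase luminescence. Benchmarks: tunicamycin and DMSO controls.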
Large screens that a line does not name were inactive.

COC(=O)NCC(c1cccnc1)N1CCN(c2ccccc2OC)CC1 (stereo unspecified)	Lmaj promast 69.8
CN1CCN(Cc2cccc(Oc3ccccc3)c2)CC1	Lmaj promast 100
COc1cccc(CN(c2ccc3c(c2)CCC3)S(=O)(=O)c2ccc(-n3cnnn3)c(OC)c2)c1	Lmaj promast 66
Fc1ccc(/C=N/Nc2ccccn2)cc1	Lmaj promast 69.2
C1=CCC(CN2CCNCC2)CC1 (stereo unspecified)	none
O=C(CN(c1cccc([N+](=O)[O-])c1)S(=O)(=O)c1ccccc1)N1CCCCC1	none (no result: Dynein transport, CHOP inh, Lmaj promast)
O=C(NC1CCCCC1)C1CCC(=O)N(Cc2cccc(C(F)(F)F)c2)C1 (stereo unspecified)	none (no result: Dynein transport, CHOP inh, Lmaj promast)
C=CCNC(=O)N1CCC(n2nccc2NC(=O)CCCc2ccccc2)CC1	none (no result: Dynein transport, CHOP inh, Lmaj promast)
CC(C)CN1CCN(Cc2nc3ccccc3s2)CC1CCO (stereo unspecified)	none
O=C(C1CCC1)N1CCc2cc(S(=O)(=O)NCCN3CCN(c4ccccc4F)CC3)ccc21	CHOP inh 74
COCCn1c(SCC(=O)N2CCCCC2)nc2ccccc2c1=O	none
CC[C@]12c3[nH]c4cc(-c5ccco5)ccc4c3CCN1C(=O)[C@@H](CC(=O)NCCc1ccccn1)C[C@@H]2C(=O)N1CCN(C(=O)C2CC2)CC1	none (no result: Dynein transport, CHOP inh, Lmaj promast, T cruzi repl)
O=[N+]([O-])c1cc(S(=O)(=O)Nc2ccccc2)ccc1N1CCN(c2ccccc2)CC1	Lmaj promast 88
Cc1ccc(S(=O)(=O)N(C)c2ccc(C(=O)NCc3cccnc3)cc2)cc1	none (no result: Dynein transport, CHOP inh, Lmaj promast)
CCOc1ccc(Oc2c(/C=N/NC(N)=O)c(C)nn2-c2ccccc2)cc1	Lmaj promast 98
Cn1c(C(=O)NCCN2CCOCC2)cc2c(=O)n(C)c3ccccc3c21	none
COc1ccc(CN2CCCC(N3CCN(c4cccc(Cl)c4)CC3)C2)cc1OC (stereo unspecified)	T cruzi repl 56 (no result: Dynein transport, CHOP inh, Lmaj promast)
Cc1cc(C)c2nc(NCCCNC(=S)NCCCN(C)C)c(C#N)cc2c1	Lmaj promast 100.5
COc1cc(CNC2CCCCCCC2)cc(Cl)c1OC	none (no result: Dynein transport, CHOP inh, Lmaj promast)
CC(C)(C)[C@@H]1COC(=O)[C@H](Cc2ccc(F)cc2)C/C=C\C[C@H](CC(=O)N(CCO)Cc2ccccc2)C(=O)N1	none (no result: Dynein transport, CHOP inh, Lmaj promast, T cruzi repl)
COc1ccc(-c2n[nH]c(C)c2-c2ccc(Cl)cc2)c(O)c1	CHOP inh 93
COc1ccc(Nc2nc(N3CCCCC3)nc3ccccc23)c(OC)c1	Lmaj promast 97, T cruzi repl 58
CC(C)(C)c1nc(NC(=O)Nc2ccccc2)sc1Br	CHOP inh 104.7, T cruzi repl 57.4
O=C(Nc1ccc(-n2nncc2-c2ccco2)cc1)c1cccc(F)c1	none
CCOC(=O)CNc1nc(C(C)(C)C)nc2c1nnn2Cc1ccccc1Cl	CHOP inh 81, T cruzi repl 61
CCC(C)(C)NC(=O)/C=C/c1cnc2ccccc2n1	Lmaj promast 51.9
CC(CCc1ccccc1)N1CCN(Cc2ccccc2)CC1 (stereo unspecified)	Lmaj promast 97, T cruzi repl 58
CC(C)(C)c1ccc(OCCN2CCCC2)cc1	Lmaj promast 97
COc1ccc(S(=O)(=O)Nc2ccccc2C(=O)OC2CCCN(C)C2)cc1OC (stereo unspecified)	Lmaj promast 100
Cc1ncn(-c2ccccc2)c1-c1ccccc1	none (no result: Dynein transport, CHOP inh, Lmaj promast)
CCOC(=O)c1c(NC(=O)N/N=C/c2ccc(O)c(OC)c2)sc(C(C)=O)c1C	none (no result: Lmaj promast)
CC(C)CN1CCN(Cc2nc(C(C)C)cs2)CC1CCO (stereo unspecified)	none
CCc1cc2c(COC(=O)c3cccc(S(C)(=O)=O)c3)cc(=O)oc2cc1O	none (no result: Dynein transport, CHOP inh, Lmaj promast)
COc1cccc(CNc2ccc(S(N)(=O)=O)cc2)c1OCc1ccccc1F	Lmaj promast 65
Cc1ccc(NC(=O)CCOc2ccccc2C)cc1F	CHOP inh 71.1
CCCCOc1cccc(C2/C(=C(\O)c3ccc4c(c3)OCCO4)C(=O)C(=O)N2CCN2CCOCC2)c1 (stereo unspecified)	none (no result: Dynein transport, CHOP inh, Lmaj promast)
CC(=O)c1cc(-c2ccccc2)n(CC(=O)NC2CCCC2)c1C	none
O=C(N/N=C/c1cn(-c2ccccc2)nc1-c1ccccc1)c1ccco1	none (no result: Dynein transport)
Cc1cc2oc(=O)cc(CN3CCN(S(=O)(=O)/C=C/c4ccccc4)CC3)c2cc1C	Lmaj promast 96, T cruzi repl 66
Cc1c(C(=O)N2CCc3ccccc3C2)oc2ccc(S(=O)(=O)N3CCCCCC3)cc12	Lmaj promast 66
O=C(/C=C\c1ccc2c(c1)OCO2)Nc1c2c(nn1-c1ccc(Cl)cc1)CSC2	Lmaj promast 95
CCOc1ccc(CCNC(=O)c2cc(-c3ccccc3)c(N3CCOCC3)s2)cc1	T cruzi repl 58 (no result: Dynein transport, CHOP inh, Lmaj promast)
Cc1cc(N2CCN(C)CC2)nc2ccc(NC(=S)N3CCN(c4ccccn4)CC3)cc12	Lmaj promast 95
CCOC(=O)N1CCN(C(=O)c2ccc3oc(CCCc4ccccc4)nc3c2)CC1	none (no result: Dynein transport, CHOP inh, Lmaj promast)
Cc1nnc(SCC(=O)OC2CC(C)CCC2C(C)C)[nH]c1=O (stereo unspecified)	none
Cc1ccc(S(=O)(=O)Nc2ccc3c4c(cccc24)CC3)c(C)c1	none (no result: CHOP inh)
Cc1c(NC(=O)Nc2ccc(F)cc2F)c(=O)n(-c2ccccc2)n1C	none (no result: Dynein transport, CHOP inh, Lmaj promast)
O=C(CSc1nc(=O)n(CCCN2CCOCC2)c2c1CCCC2)Nc1cccc(Cl)c1	none (no result: Dynein transport, CHOP inh, Lmaj promast)
O=C(Nc1ccccn1)c1ccc(S(=O)(=O)c2ccc(Cl)cc2)cc1	Lmaj promast 76
O=C(CN1CCN(Cc2ccccc2)CC1)Nc1cccc(C(F)(F)F)c1	Lmaj promast 65
O=C(COC(=O)c1ccccc1Nc1ccccc1)Nc1ccccc1	CHOP inh 78
CN(C)c1ccc(N/C=C/C(=O)C(C)(C)C)cc1	Lmaj promast 54
CN1CCN(c2ccc(Cl)cc2NC(=O)c2ccc(S(=O)(=O)N(C)C)cc2)CC1	Lmaj promast 99.7
N#C/C(=C\c1cccnc1)C(=O)Nc1ccc(O)cc1F	none (no result: Dynein transport, CHOP inh, Lmaj promast)
c1ccc(-c2nc(NCCCn3ccnc3)c3oc4ccccc4c3n2)cc1	Lmaj promast 99.7
